Bioassay records (PubChem BioAssay)
Sampled rows, rich in hits. Any-hit rate of the full collection: about 0.19%.
Biofilm kill mix = mixtures killing C. albicans biofilm; C. albicans biofilm persisters + clotrimazole, fluorescence viability; primary screen in compound mixtures of four per well; inhibition, % at 7.6 µM; 0.02% of 120,000 active;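 active means inhibition above 30.3% in the primary screen of four-compound pools, then above 30% when the compound was retested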;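 further: compounds exposed to preformed 24 h biofilms for 48 h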
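Assay system: C. albicans biofilms / Medium: RPMI/MOPS medium, pH 7.0 / Schedule: biofilm formation 24 h, compound exposure 48 h, 37 °C / Measured by: Alamar Blue fluorescence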
Bim-Bcl-2 = human Bim-Bcl-2 interaction inhibition | P10415 | Bead-based flow cytometry, Bim peptide-Bcl-2 binding | inhibition, % at 10 µM | 0.06% of 190,000 active | AID 950; in the data active means inhibition above about 40%
Target sequence (P10415 whole entry, looked up): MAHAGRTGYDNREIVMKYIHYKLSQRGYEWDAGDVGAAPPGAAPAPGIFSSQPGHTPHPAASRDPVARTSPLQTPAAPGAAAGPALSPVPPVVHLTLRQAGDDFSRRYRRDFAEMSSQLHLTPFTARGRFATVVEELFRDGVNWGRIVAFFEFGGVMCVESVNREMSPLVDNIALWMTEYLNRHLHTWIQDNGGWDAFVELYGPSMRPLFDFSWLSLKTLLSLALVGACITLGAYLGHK
Bcl-XL Bim block = human Bim-Bcl-XL interaction inhibition; Q07817; Bim peptide-Bcl-XL binding, bead flow cytometry, fluorescence; inhibition, % at 10 µM; 0.04% of 190,000 active
Bfl-1 Bim block = inhibitors of Bim-Bfl-1 interaction, human | Bead-based flow cytometry, Bim-Bfl-1 binding inhibition | inhibition, % at 10 µM | 0.12% of 190,000 active | AID 1008
Bcl-W Bim block = disrupts Bim peptide binding to human Bcl-W; Q92843; bead-based flow cytometry; inhibition, % at 10 µM; 0.02% of 190,000 active;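 further: higher means less fluorescent Bim peptide bound to Bcl-W beads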
Target sequence (Q92843 whole entry, looked up): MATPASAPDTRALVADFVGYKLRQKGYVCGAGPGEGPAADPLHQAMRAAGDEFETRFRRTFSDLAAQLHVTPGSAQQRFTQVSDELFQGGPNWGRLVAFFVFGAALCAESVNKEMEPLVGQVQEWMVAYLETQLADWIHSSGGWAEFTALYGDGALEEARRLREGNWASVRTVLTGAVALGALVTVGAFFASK
Bcl-B Bim block = inhibitors of Bim-Bcl-B interaction, human; Q9HD36; bead-based flow cytometry, Bim peptide-Bcl-B binding; inhibition, % at 10 µM; 0.073% of 190,000 active; AID 951
Hits are given with their value; 0 = inactive; - = no result shown; ! = a repeat was not active. Unless noted, no stated cut-off is given here; in the data, active means inhibition above about 40%.

SMILES	Biofilm kill mix	Bim-Bcl-2	Bcl-XL Bim block	Bfl-1 Bim block	Bcl-W Bim block	Bcl-B Bim block
CCn1c(C)nc2cc(C(=O)N/N=C/c3ccc(O)c(O)c3O)ccc21	0	0	0	52	0	0
CCOc1cc2c(C#N)c(N3CCCCC3)nc(N)c2c(N)n1	-	0	0	0	0	0
O=C(c1ccccc1)N1CCC(c2nc3c(nnn3Cc3ccccc3Cl)c(=O)[nH]2)CC1	-	0	0	0	0	0
Cc1ccc(Nc2nc(CSc3nnc(-c4cccnc4)n3-c3ccccc3C)cs2)cc1	0	0	0	42	0	0
O=C(CSc1ccc(Cl)cc1)N/N=C/c1cccnc1	0	0	0	0	0	0
Cc1ccccc1OCc1n(CC(=O)OC2CC(C)CCC2C(C)C)c2ccccc2[n+]1C (stereo unspecified)	34!	0	0	0	0	0
Cc1c(N=C2C=CC(=O)c3ccccc32)c(=O)n(-c2ccccc2)n1C	0	0	0	53	0	0
N=C1C(c2nc3ccccc3s2)=C(O)CN1Cc1ccccc1	0	85	0	68	0	83
Cc1ccc(NC(=O)C/C(N)=N/OC(=O)c2ccccc2)cc1	0	73	0	51	0	64
CCOc1cc2c(C#N)c(N3CCNCC3)nc(N)c2c(N)n1	-	0	0	0	0	53
CCOC(=O)c1ccc(NC(=O)CNC(=O)c2ccccc2)cc1	-	0	0	0	0	0
O=C(c1cc(=O)[nH]c2ccccc12)N1CCN(c2ccc([N+](=O)[O-])cc2)CC1	0	-	-	-	-	-
O=C(c1ccccc1)c1ccc2nc(-c3ccco3)c(-c3ccco3)nc2c1	0	0	0	47	0	0
O=C(NC1CCCC1)c1ccc2nc(-c3ccco3)c(-c3ccco3)nc2c1	-	0	0	0	0	0
CC(=O)c1ccc(-n2nncc2C(C)(C)C)cc1	-	0	0	0	0	0
Cc1ccc(OCc2cn3cccnc3n2)cc1	0	0	0	0	0	58
COc1cccc(NC(=O)CSc2nncn2N)c1	-	0	0	41	0	0
CN(C)S(=O)(=O)c1ccc(C(=O)OCC(=O)c2ccc3c(c2)NC(=O)CO3)cc1	0	-	-	-	-	-
Cc1ccc(NC(=O)C2CC(=O)N/C(=N/NC(=O)c3ccc(C)cc3)S2)cc1 (stereo unspecified)	0	0	0	0	0	0
Cc1cnnn1-c1ccc(C(=O)CCl)cc1	-	0	0	60	60	0
Cc1cc(C)nc(SCc2cc(=O)c(OC(=O)c3ccc(S(=O)(=O)N(C)C)cc3)co2)n1	0	0	0	0	0	0
Cc1ccc(C(=O)N/N=C2/NC(=O)CC(C(=O)Nc3ccccc3)S2)cc1 (stereo unspecified)	0	0	40	0	0	0
NC(=O)CSc1nnc(Cn2cnc3ccccc32)o1	0	0	0	65	0	0
NC(=O)C1CCN(CC(=O)NC(=O)NC2CCCC2)CC1	0	0	0	0	0	0
CN1CCc2cccc3c2[C@@H]1Cc1ccc(O)c(O)c1-3	0	40	0	40	51	0
SMILES	Biofilm kill mix	Bim-Bcl-2	Bcl-XL Bim block	Bfl-1 Bim block	Bcl-W Bim block	Bcl-B Bim block
O=C(O)CCC(=O)N1CCN(c2ccccn2)CC1	-	0	0	0	0	0
Cc1cc(C)nc(SCc2cc(=O)c(OC(=O)c3ccc(Cl)c([N+](=O)[O-])c3)co2)n1	0	0	52	0	0	0
Cc1ccc(/C=C/C(=O)c2ccccc(=O)c2O)c(C)c1	0	0	0	0	0	0
O=C(/C=C/c1ccccc1Cl)c1ccccc(=O)c1O	0	42	0	54	0	0
O=C(NCCc1ccccc1)c1ccc2nc(-c3ccco3)c(-c3ccco3)nc2c1	-	0	0	45	0	0
COc1ccc(C(=O)c2c(NC(C)=O)sc3c2CCN(C(=O)OC(C)(C)C)C3)cc1	0	-	-	-	-	-
O=C(NCCO)c1ccc2nc(-c3ccco3)c(-c3ccco3)nc2c1	-	0	0	54	0	0
CN1CCN(C2=C(Cl)C(=O)C(c3cnc(N4CCCCC4)s3)=C(Cl)C2=O)CC1	0	44	0	54	0	58
CCN(CC)S(=O)(=O)c1cccc(C(=O)N/N=C/c2ccc(O)c(O)c2O)c1	0	0	54	0	0	43
Cc1ccc(C)c(/C=C/C(=O)c2ccccc(=O)c2O)c1	0	0	0	41	0	0
CC(C)CNC(=O)c1ccccc1SCC(=O)NC12CC3CC(CC(C3)C1)C2	0	0	0	0	0	0
COc1ccc2cc(CN(CCc3ccccc3)Cc3nnnn3CC3CCCO3)c(=O)[nH]c2c1 (stereo unspecified)	-	0	42	44	0	0
COc1cc(OC)c(NS(=O)(=O)c2ccc(Cl)c(C(=O)OC(C)C(=O)N3CCCC3)c2)cc1Cl (stereo unspecified)	0	0	0	0	0	0
COc1cccc(NC(=O)CSc2nncn2-c2ccccn2)c1	-	0	0	0	0	0
CNC(=O)CC1C(=O)N(Cc2ccccc2)C(=S)N1NC(=O)c1cccc(F)c1 (stereo unspecified)	0	0	40	40	0	0
COc1ccccc1Cn1nnc2c(=O)[nH]c(C3CCN(C(=O)c4ccccc4Cl)CC3)nc21	-	0	0	0	0	0
Cc1cccc(NC(=S)N2CCn3cccc3C2c2cccnc2)c1 (stereo unspecified)	0	0	0	0	0	41
O=C(CCc1ccccc1)N1CCN(c2ccccn2)CC1	0	0	0	0	0	43
Cc1ccc(CN2CCN(Cc3cnc(C)[nH]3)CC2CCO)cc1 (stereo unspecified)	0	0	0	0	0	0
COc1ccc(N(C)C(=O)c2oc(=O)c3ccccc3c2-c2ccccc2)c(OC)c1	0	-	-	-	-	-
COc1ccccc1Cn1nnc2c(=O)[nH]c(C3CCN(C(=O)c4ccc(F)cc4)CC3)nc21	-	0	0	0	0	57
CCN(CC)CCCN1CC(O)=C(c2nc3ccccc3s2)C1=N	-	0	0	0	0	0
CN(C)S(=O)(=O)c1cccc(C(=O)OCC(=O)c2ccc3c(c2)NC(=O)CO3)c1	-	0	0	0	0	43
CCOC(=O)C(C)Sc1nc(-c2ccccc2)nc2ccccc12 (stereo unspecified)	0	0	0	0	0	0
CCOC(=O)N1CCC(Nc2ccc(N3C(=O)C4CCCCC4C3=O)cc2[N+](=O)[O-])CC1 (stereo unspecified)	0	0	0	0	0	0
COc1cccc2c1C(=O)c1c(O)c3c(c(O)c1C2=O)C[C@@](O)(C(=O)CO)C[C@@H]3O[C@H]1C[C@H](N)[C@H](O)[C@H](C)O1	0	54	57	60	59	86
O=C(O)c1ccccc1C(=O)NNc1cccc(Cl)n1	0	0	0	0	0	0
COc1ccccc1Cn1nnc2c(=O)[nH]c(C3CCN(C(=O)c4ccc(C)cc4)CC3)nc21	-	0	0	0	0	50
COc1cccc(NC(=S)N2CCn3cccc3C2c2cccnc2)c1 (stereo unspecified)	0	0	0	0	0	0
